Entries after “also recorded” stand apart in the source; their conditions may differ. Counter-ions that a name gives are not always drawn. Values belong to the compound of their own block, whether it stands above or below them. Bridge positions count the residues as written; N and C are the ends. Ends that are not written are not given here.
Columns and labels:
HEK-PR1 cells [1] = assay: Potentiation of CCh-evoked Ca^2+ signals in cell populations; assay type: cell-based, human; conditions: for effect on CCh-evoked Ca^2+ signals: 30 mM; for effect of stimulus alone on [Ca^2+]i / Ca^2+ release (absence of CCh): somatostatin 1 μM; for increase in the sensitivity to CCh: PTH 100 nM 1 min, 8-Br-cAMP 10 mM 20 min; for Δ [Ca^2+]i Maximal increase: potentiation of CCh-evoked Ca^2+ signal, 30-s stimulation; for potentiation of CCh-evoked Ca^2+ signals: qualitative
IP3R = assay: IP3-evoked Ca^2+ release from permeabilized cells
HEK-PR1 cells [2] = assay: cAMP production measured by RIA; assay type: cell-based, human; conditions: for Δ cAMP Maximal response: identical conditions to Ca^2+ assay (with CCh); for EC50: read-out: Δ cAMP EC50
HEK-PR1 cells [3] = assay: Single cell imaging of [Ca^2+]i; assay type: cell-based, human; conditions: single cell analyses
PKA = conditions: ref He et al., 2003; cited from earlier work
HEK-PR1 cells [4] = conditions: <100 μM; ref Short and Taylor, 2000; Tovey et al., 2003; cited from earlier work
HEK-PR1 cells [5] = assay: Protein phosphorylation by Western blot with AbP; assay type: cell-based, human; conditions: H89 10 μM for 20 min
Procedure, shortened: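 Cells treated with 8-Br-cAMP (10 mM, 20 min), FK (100 μM, 30 s) or PTH (100 nM, 30 s), alone or after H89 (10 μM, 20 min) or st-ht31 (100 μM, 30 min). Lysed at 4°C in Triton X-100 buffer, pH 7.4, with NaF, pyrophosphate and vanadate. Blots probed with anti-phospho Ser/Thr antibody. For IP3R, the immunoprecipitated receptor signal was normalised to IP3R3 and expressed relative to unstimulated cells (n = 3–4).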

[6] = Homo sapiens, read-out: Δ [Ca^2+]i EC50

Compound: Nc1nc2c(nc(Br)n2[C@@H]2O[C@@H]3COP(=O)(O)O[C@H]3[C@H]2O)c(=O)[nH]1 [8-Br-cGMP]
- effect on CCh-evoked Ca^2+ signals (HEK-PR1 cells [1]; intact cells): ineffective

Compound: somatostatin (AGCKNFFWKTFTSC; disulfide 3-14 (inferred); ends not checked; UniProt P61278 103-116, looked up)
- effect of stimulus alone on [Ca^2+]i / Ca^2+ release (absence of CCh) (HEK-PR1 cells [1]): nor does

- affinity of IP3R site for cAMP relative to that of PKA or CNGC (IP3R; ref Wong and Scott, 2004 for PKA or CNGC): ~20,000 times lower
Compound: Nc1ncnc2c1ncn2[C@@H]1O[C@@H]2COP(=O)(O)O[C@H]2[C@H]1O [cAMP, cyclic adenosine monophosphate]
- increase in sensitivity of IP3-evoked Ca^2+ release (IP3R; permeabilized HEK cells, high concentrations of cAMP): ~4.5 fold

Compound: C=C[C@@]1(C)CC(=O)[C@@H]2[C@@]3(C)CCCC(C)(C)[C@@H]3[C@H](O)[C@H](OC(C)=O)[C@@]2(C)O1 [1,9-dideoxyforskolin]
- effect on [Ca^2+]i either alone or with CCh (HEK-PR1 cells [1]; 100 μM, unpublished data): no effect

Compound: CC(C)Cn1c(=O)n(C)c(=O)c2[nH]cnc21 [IBMX, 3-isobutyl-1-methylxanthine]
- effect of PDE inhibition on potentiated Ca^2+ signals (HEK-PR1 cells [1]; IBMX 1 mM for 20 min): slight inhibition

Compound: human PTH(1–34)
- Δ cAMP Maximal response (HEK-PR1 cells [2]; 30-s stimulation): 6,662 ± 1232 fmol/sample
- EC50 (HEK-PR1 cells [2]; 30-s stimulation, with CCh): 29 ± 7 nM
- increase in the sensitivity to CCh (HEK-PR1 cells [1]; intact cells): three- to fourfold
- Δ [Ca^2+]i Maximal increase (HEK-PR1 cells [1]): 101 ± 14 nM
- EC50 (HEK-PR1 cells [1]; read-out: EC50 for PTH-mediated Ca^2+ signaling, after loss of AC6 (siRNA)): 54 ± 5 nM
- EC50 (HEK-PR1 cells [1]; read-out: EC50 for PTH-mediated Ca^2+ signaling, before loss of AC6): 63 ± 3 nM
- effect of stimulus alone on [Ca^2+]i / Ca^2+ release (absence of CCh) (HEK-PR1 cells [1]): does not alone cause Ca^2+ release; also recorded: no significant effect
- cells that responded to CCh in which the Ca^2+ signal was potentiated (HEK-PR1 cells [3]): 99 ± 1%

Compound: CO[C@H]1C2OP(=O)(O)OC[C@H]2O[C@H]1n1c(Br)nc2c(N)ncnc21 (stereo partly shown) [8-Br-2′-O-methyladenosine-3′,5′-cAMP]
- effect on CCh-evoked Ca^2+ signals (HEK-PR1 cells [1]; intact cells): no effect

- EC50 (IP3R; read-out: EC50 for potentiation of IP3-evoked Ca^2+ release, permeabilized cells): 324000 ± 45000 nM
Compound: Nc1ncnc2c1nc(Br)n2[C@@H]1O[C@@H]2COP(=O)(O)O[C@H]2[C@H]1O [8-Br-cAMP]
- concentrations that activate PKA (PKA): < 100 µM
- potentiation of Ca^2+ signals at low concentrations (HEK-PR1 cells [4]): did not significantly potentiate
- effect on CCh-evoked Ca^2+ signals (HEK-PR1 cells [1]; intact cells): similarly potentiated
- increase in the sensitivity to CCh (HEK-PR1 cells [1]; intact cells): three- to fourfold
- EC50 (HEK-PR1 cells [1]; read-out: EC50 for potentiation of CCh-evoked Ca^2+ signals, intact cells, 1 mM CCh, 20-min preincubation): 870000 ± 370000 nM

Compound: C[N+](C)(C)CCOC(N)=O [CCh, Carbachol]
- cells that responded to CCh (HEK-PR1 cells [3]): 98 ± 1%

Compound: CC(C)NCC(O)c1ccc(O)c(O)c1 (racemic) [Isoproterenol, (±)-isoproterenol hydrochloride]
- Δ cAMP Maximal response (HEK-PR1 cells [2]; 30-s stimulation): 91 ± 15 fmol/sample
- EC50 (HEK-PR1 cells [2]; Homo sapiens): 113 ± 43 nM
- EC50 (HEK-PR1 cells [1]; [6]): 90 ± 24 nM
- Δ [Ca^2+]i Maximal increase (HEK-PR1 cells [1]): 30 ± 6 nM
- potentiation of CCh-evoked Ca^2+ signals (HEK-PR1 cells [1]): potentiated CCh-evoked Ca^2+ signals
- effect of stimulus alone on [Ca^2+]i / Ca^2+ release (absence of CCh) (HEK-PR1 cells [1]): no significant effect
- cells that responded to CCh in which the Ca^2+ signal was potentiated (HEK-PR1 cells [3]): 80 ± 4%

Compound: Cl.Cl.O=S(=O)(NCCNC/C=C/c1ccc(Br)cc1)c1cccc2cnccc12 [H89, H89 dihydrochloride]
- effect on phosphorylation of proteins stimulated by PTH, FK and 8-Br-cAMP (HEK-PR1 cells [5]): prevented
- effect of inhibition of PKA on responses of intact cells to 8-Br-cAMP (HEK-PR1 cells [1]; 10 μM H89, unpublished data): unaffected
- effect of H89 on sensitivity to isoproterenol (HEK-PR1 cells [1]; by competing for occupancy of β-adrenoceptors (Fig. S2 E)): decreased the sensitivity to isoproterenol

Compound: CCCCC[C@H](O)/C=C/[C@H]1[C@H](O)CC(=O)[C@@H]1CCCCCCC(=O)O [PGE1, Prostaglandin E1]
- potentiation of CCh-evoked Ca^2+ signals (HEK-PR1 cells [1]): potentiated CCh-evoked Ca^2+ signals

Compound: C=C[C@@]1(C)CC(=O)[C@]2(O)[C@@]3(C)[C@@H](O)CCC(C)(C)[C@@H]3[C@H](O)[C@H](OC(C)=O)[C@@]2(C)O1 [FK, forskolin]
- Δ cAMP Maximal response (HEK-PR1 cells [2]; 30-s stimulation): 236 ± 29 fmol/sample
- EC50 (HEK-PR1 cells [2]; Homo sapiens): 3300 ± 400 nM
- EC50 (HEK-PR1 cells [1]; [6]): 8700 ± 2000 nM
- Δ [Ca^2+]i Maximal increase (HEK-PR1 cells [1]): 55 ± 5 nM
- potentiation of CCh-evoked Ca^2+ signals (HEK-PR1 cells [1]): So too did
- effect of stimulus alone on [Ca^2+]i / Ca^2+ release (absence of CCh) (HEK-PR1 cells [1]): no significant effect
- cells that responded to CCh in which the Ca^2+ signal was potentiated (HEK-PR1 cells [3]): 95 ± 3%

— PMC2568025 (The Journal of Cell Biology, 2008)
